# Experimental data pooled from the literature.
# Protocols differ between the studies behind these lines. pIC50: −log10 of the molar value.
# Observed: cell growth or viability
SMILES,cell line,method,time,pIC50
O=[N+]([O-])c1cc(I)c(O)c(C=NNc2ccccc2)c1,HEK-293T,MTT,24 h,4.77
COc1ccc(NC(=O)NCc2cn(Cc3ccc(Br)cc3)nn2)cc1,Huh-7,CCK-8,72 h,< 4.30
O=[N+]([O-])c1cc(I)c(O)c(C=NNc2ccc(Cl)cc2)c1,HEK-293T,MTT,24 h,4.91
CN1CCN(c2ccc(Nc3c4ccccc4nc4ccccc34)cc2)CC1,THLE3,imaging,72 h,5.06
O=[N+]([O-])c1cc(Br)c(O)c(C=NNc2ccc(Br)cc2)c1,HEK-293T,MTT,24 h,4.91
COc1ccc(NC(=O)Nc2ccc(-c3cn(Cc4ccc(C)cc4)nn3)cc2)cc1,Huh-7,CCK-8,72 h,< 4.30
c1ccc(-c2noc(-c3nn(Cc4ccc5ccccc5c4)c4ccccc34)n2)cc1,HepG2,,48 h,3.94
CN1CCC(NC2CCc3[nH]c4c(C(N)=O)ccc(-c5ccccc5Cl)c4c3C2)CC1 (centres unmarked),Ramos,,96 h,7.94
COc1ccc(NC(=O)NCc2cn(Cc3ccc(Cl)cc3)nn2)cc1,Huh-7,CCK-8,72 h,< 4.30
O=C(Nc1ccc(Cl)cc1)Nc1cccc(-c2cn(Cc3ccc(Cl)cc3)nn2)c1,Huh-7,CCK-8,72 h,4.88
COc1ccc(NC(=O)Nc2ccc(-c3cn(Cc4ccc(Br)cc4)nn3)cc2)cc1,Huh-7,CCK-8,72 h,< 4.30
O=[N+]([O-])c1ccc(O)c(C=NNc2ccc(C(F)(F)F)cc2)c1,HEK-293T,MTT,24 h,4.77
CNC(=O)c1cc(Oc2ccc(NC(=O)Nc3ccc(Cl)c(C(F)(F)F)c3)cc2)ccn1,THLE3,imaging,72 h,5.06
COc1cccc2c1C(=O)c1c(O)c3c(c(O)c1C2=O)C[C@@](O)(C(=O)CO)C[C@@H]3O[C@H]1C[C@H](N)[C@H](O)[C@H](C)O1,Huh-7,ATP luminescence,72 h,6.22
COc1ccc(NC(=O)Nc2cccc(-c3cn(Cc4ccccc4C)nn3)c2)cc1,Huh-7,CCK-8,72 h,4.97
O=[N+]([O-])c1cc(Br)c(O)c(C=NNc2ccc(C(F)(F)F)cc2)c1,HEK-293T,MTT,24 h,4.74
COc1cccc2c1C(=O)c1c(O)c3c(c(O)c1C2=O)C[C@@](O)(C(=O)CO)C[C@@H]3O[C@H]1C[C@H](N)[C@H](O)[C@H](C)O1,HepG2,MTT,,6.34
